CFTR F508del cor: correctors of CFTR F508del function in bronchial epithelial cells; activity (quench increase), % at 7.58 µM; CFBE cells, YFP halide quenching; stimulated with forskolin plus potentiator P3; % fluorescence drop versus neutral controls; hit rate 0.36% among 350,000;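 active means mean added fluorescence quench of at least 8% versus neutral control, with both replicates also reaching 8%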;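 further: cells transiently co-express mutant CFTR-F508del with the halide-sensitive YFP; corrector assay measuring rescue of mutant channel to the surface after 24 h compound exposure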
FGF22 binding: binders of recombinant human FGF22 by thermal shift. SYPRO orange fluorescence; percent of sucrose octasulfate shift, DMSO zero. hit rate 1.5% among 340,000. activity (Tm shift, normalised), % at 9.99 µM. AID 651658. Q9HCT0;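 active means mean Tm shift, scaled 0 neutral to 100 positive control, at about 1.3% or above, every replicate too, limit read from the data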
Target sequence (Q9HCT0 whole entry, looked up): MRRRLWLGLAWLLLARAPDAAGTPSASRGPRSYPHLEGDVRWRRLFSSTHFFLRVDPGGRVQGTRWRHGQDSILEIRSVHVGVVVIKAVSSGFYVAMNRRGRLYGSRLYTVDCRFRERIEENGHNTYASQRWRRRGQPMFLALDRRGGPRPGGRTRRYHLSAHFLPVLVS
DENV2 CPE rescue: DENV2-induced cell death inhibition; DENV2-infected cells, cytopathic effect rescue, plate reader; CPE inhibition, % at 9.99 µM; hit rate 1.7% among 350,000; AID 651640; in the data active means CPE inhibition above about 20%, passing the limit was not always enough; tested in BHK-21 cells;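 further: 0% = median of neutral control wells and 100% = median of positive control wells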
ERAP1 HTS inh: inhibitors of human ERAP1 aminopeptidase. Q9NZ08. recombinant ERAP1, Leu-AMC fluorescence, 60 min. hit rate 0.15% among 340,000. inhibition, % at 10.7 µM. AID 652197;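 active means mean replicate inhibition of at least 30%, or all replicates individually reaching that 30% level; inactive means mean below 30% and not every replicate reaching it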;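 further: 0% = neutral control wells and 100% = L-leucinethiol positive control wells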
E-selectin induc: E-selectin induction on HUVECs; P16581; HUVEC E-selectin immunofluorescence imaging; normalized: neutral wells 0, TNF-alpha wells 100; activation, % at 7.58 µM; hit rate 0.37% among 260,000; AID 686992;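 active means mean E-selectin-positive cell signal at least 10% of the positive control, reached in at least 60% of replicates, without over 20% cell loss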
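material = human umbilical vein endothelial cells (HUVEC), E-selectin induction | quantity = 3,000 cells/well | medium = EGM-2 growth medium on 0.1% gelatin-coated wells | technique = immunofluorescence imaging | read-out basis = % PE-positive cells | control set = TNF-alpha positive control, DMSO neutral control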
Numbers without * were called inactive; . = no result given. Shown are actives, neighbours in structure and some others; about 3.7% of the full set was active somewhere.

SMILES	CFTR F508del cor	FGF22 binding	DENV2 CPE rescue	ERAP1 HTS inh	E-selectin induc
C[C@@H]1CCCCO[C@@H](CN(C)Cc2ccc3c(c2)OCO3)[C@@H](C)CN([C@H](C)CO)C(=O)c2cc(NC(=O)CCCCCC(=O)Nc3ccccc3N)ccc2O1	2.0	-0.3	-18.6	1.7	0.8
CCn1c(=O)c([N+](=O)[O-])c(NCCN(C)C)c2ccccc21	0.1	-0.1	10.1	3.2	.
C[C@H]1CN([C@@H](C)CO)C(=O)c2cc(NC(=O)Nc3ccc(F)cc3)ccc2O[C@H]1CN(C)C(=O)Nc1ccc(C(F)(F)F)cc1	-2.5	.	.	.	-0.4
C[C@@H]1CN([C@H](C)CO)C(=O)Cc2cc(NS(=O)(=O)c3ccccc3)ccc2O[C@@H]1CN(C)Cc1ccc(C(F)(F)F)cc1	1.8	0.0	7.2	-2.3	46.6*
Cc1ccc(OCC(=O)NC2CCSc3ccccc32)cc1 (configuration not stated)	-0.6	-0.1	25.8*	-0.2	.
O=[N+]([O-])c1cccc(C=Nc2cc3c(cc2Br)OCCO3)c1	.	-0.3	44.3*	1.1	.
CC(C)NC(=O)N(C)C[C@@H]1OCCCC[C@@H](C)Oc2ccc(NC(=O)Cc3ccccc3)cc2C(=O)N([C@@H](C)CO)C[C@H]1C	-3.3	0.1	2.5	1.2	0.0
C[C@@H]1CN([C@@H](C)CO)C(=O)Cc2cc(NC(=O)Cc3cn(C)c4ccccc34)ccc2O[C@@H]1CN(C)C(=O)NC1CCCCC1	1.3	-0.1	10.2	-0.6	.
C[C@H]1CN([C@@H](C)CO)C(=O)c2cc(NC(=O)CCCCCC(=O)Nc3ccccc3N)ccc2O[C@@H]1CN(C)S(=O)(=O)c1ccc(F)cc1	0.9	0.0	10.8	1.0	-16.0
COc1ccc(NC(=O)N(C)C[C@H]2Oc3ccc(NS(=O)(=O)c4ccc(Cl)cc4)cc3C(=O)N([C@@H](C)CO)C[C@H]2C)cc1	0.2	-0.4	-9.5	0.2	4.2
CC1=C(/C=C/C(C)=C/C=C/C(C)=C/CO)C(C)(C)CCC1	-2.3	-0.3	121.5*	0.7	.
C=CCN1C(=O)C2C3CC(=O)C(c4ccccc43)C2C1=O (configuration not stated)	5.2	0.0	5.8	-7.9	.
COCCCC1CCN(C(=O)C2CCC(=O)N(CCCc3ccccc3)C2)CC1 (configuration not stated)	-0.1	43.0*	1.0	-0.2	0.1
C[C@H]1CN([C@@H](C)CO)S(=O)(=O)c2ccc(C3=CCCCC3)cc2O[C@H]1CN(C)C(=O)C1CCCCC1	2.4	-0.9	1.1	4.6	0.0
C[C@@H]1CN([C@H](C)CO)C(=O)c2cc(C3=CCCC3)cnc2O[C@H]1CN(C)Cc1cccnc1	1.3	0.0	3.0	1.5	0.8
O=C1CNC(=O)/C(=C\c2ccc(F)cc2)N1	-1.0	0.0	-1.4	3.0	-0.1
C[C@H]1CCCCO[C@@H](CN(C)C(=O)c2ccncc2)[C@@H](C)CN([C@@H](C)CO)C(=O)c2cc(NS(=O)(=O)c3ccc(Cl)cc3)ccc2O1	0.0	-0.2	1.6	-1.3	-0.2
CC(C)(C)NC[C@@H](O)COc1cccc2c1CCCC2=O	-1.1	-0.2	30.9*	-0.6	-0.3
CSc1nc(S(=O)(=O)c2ccccc2)c(Cl)s1	-1.5	43.0*	.	-1.7	0.0
C[C@@H]1CN([C@@H](C)CO)C(=O)c2cc(NC(=O)Cc3cn(C)c4ccccc34)ccc2O[C@H]1CN(C)C	0.2	0.5	-10.4	0.4	-6.5
C[C@@H]1CN([C@@H](C)CO)C(=O)c2cc(NS(=O)(=O)c3ccccc3)ccc2O[C@@H]1CN(C)C(=O)Nc1ccc2c(c1)OCO2	2.3	-0.4	49.1*	2.0	0.0
FC(F)(F)c1cccc(NC(=S)N2CCN(c3ccccn3)CC2)c1	0.4	43.6*	-10.6	-4.0	.
CC(=O)c1cccc(N(C(=O)c2ccco2)C(C(=O)NC2CCCC2)c2ccc(N3CCOCC3)cc2)c1 (configuration not stated)	-0.9	42.9*	7.6	-2.4	.
Cc1noc(C)c1S(=O)(=O)Nc1ccc2c(c1)C(=O)N([C@@H](C)CO)C[C@@H](C)[C@@H](CN(C)C(=O)CCCN(C)C)OCCCC[C@@H](C)O2	-0.2	0.0	7.9	.	0.1
O=C(NCc1ccco1)C1CCN(S(=O)(=O)c2ccccc2C(F)(F)F)CC1	-0.8	-0.3	-1.1	-2.8	0.3
N#Cc1ccc(-c2ccc([C@H]3[C@H](CO)N4CCCCN(C(=O)Nc5ccc(F)cc5)C[C@@H]34)cc2)cc1	3.7	0.3	48.7*	2.4	-0.5

Screens as filed in PubChem BioAssay.
